According to ChEMBL document CHEMBL4321859, “Unforeseen Possibilities To Investigate the Regulation of Polyamine Metabolism Revealed by Novel C-Methylated Spermine Derivatives” (J Med Chem, 2019):

Tests used:
[1] = Drug metabolism in human DU145 cells at 100 uM assessed as methylspermidine metabolite level assessed per ug DNA after 3 days by HPLC method; type: ADME, cell-based; settings: du-145, 72 h
Procedure, shortened: (§1)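 DU145 cells exposed to 100 μM analogue for 6 h or 3 days, with or without 1 mM aminoguanidine. Cells were lysed in 50 mM potassium phosphate pH 7.2 with EDTA, Triton X-100 and DTT. Lysate was mixed with sulphosalicylic acid containing diaminoheptane as internal standard. Polyamines, analogue and MeSpd were measured by HPLC and normalized to DNA (PicoGreen), expressed as pmol/μg DNA. Means ± SD, n = 3.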

DU-145 [2] = experiment: Downregulation of intracellular spermine level in human DU145 Cells at 100 uM after 3 days by HPLC method (reference value: 102 +/- 4 pmol/ug); type: functional; procedure, shortened: as §1
[3] = target: Peroxisomal N(1)-acetyl-spermine/spermidine oxidase (Homo sapiens, UniProt Q6QHF9); experiment: (§2) Inhibition of recombinant human APAO at 50 uM using N1-acetylspermidine level as substrate relative to control; settings: 50 µM
Procedure, shortened: (§3)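 Competition with natural substrate at fixed 50 μM: spermine for purified bovine plasma SSAO and human recombinant SMOX, N1-acetylspermidine for human recombinant APAO. Analogue tested at 50 μM, with activity expressed relative to reaction without analogue.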

DU-145 [4] = experiment: Downregulation of intracellular spermidine level in human DU145 Cells assessed per ug DNA at 100 uM after 3 days by HPLC method (reference value: 123 +/- 3 pmol/ug); type: functional; procedure, shortened: as §1
[5] = Drug level in human DU145 cells assessed per ug DNA at 100 uM after 3 days by HPLC method; type: ADME, cell-based; settings: du-145, 72 h; procedure, shortened: as §1
DU-145 [6] = experiment: Downregulation of intracellular spermidine level in human DU145 Cells assessed per ug DNA at 100 uM after 6 hrs by HPLC method (reference value: 134 +/- 7 pmol/ug); type: functional; procedure, shortened: as §1
DU-145 [7] = experiment: Cytotoxicity against human DU145 cells at 100 uM after 3 days; type: cell-based; settings: du-145, 72 h
Procedure, shortened: (§4)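 DU145 cells grown in high-glucose DMEM with 10% heat-inactivated FBS, 2 mM L-glutamine and gentamycin at 37 °C, 5% CO2. Treated 3 days with 100 μM analogue, with or without 1 mM aminoguanidine. Cells harvested by trypsinization and counted electronically (Coulter counter). Means ± SD, n = 3.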

DU-145 [8] = experiment: Downregulation of intracellular spermine level in human DU145 Cells at 100 uM after 6 hrs by HPLC method (reference value: 106 +/- 4 pmol/ug); type: functional; procedure, shortened: as §1
DU-145 [9] = experiment: Cytotoxicity against human DU145 cells at 100 uM in presence of SSAO inhibitor aminoguanidine after 3 days; type: cell-based; settings: du-145, 72 h; procedure, shortened: as §4
[10] = Drug level in human DU145 cells at 100 uM in presence of SSAO inhibitor aminoguanidine after 3 days by HPLC method; type: ADME, cell-based; settings: du-145, 72 h; procedure, shortened: as §1
DU-145 [11] = experiment: Downregulation of intracellular spermidine level in human DU145 Cells assessed per ug DNA at 100 uM after 3 days in presence of SSAO inhibitor aminoguanidine by HPLC method (reference value: 175 +/- 5 pmol/ug); type: functional; procedure, shortened: as §1
DU-145 [12] = experiment: Downregulation of intracellular spermine level in human DU145 Cells assessed per ug DNA at 100 uM after 3 days in presence of SSAO inhibitor aminoguanidine by HPLC method (reference value: 157 +/- 8 pmol/ug); type: functional; procedure, shortened: as §1
[13] = Drug level in human DU145 cells assessed per ug DNA at 100 uM after 6 hrs by HPLC method; type: ADME, cell-based; settings: du-145, 6 h; procedure, shortened: as §1
DU-145 [14] = experiment: Downregulation of intracellular N1-acetylspermidine level in human DU145 cells assessed per ug DNA at 100 uM after 6 hrs by HPLC method (Rvb < 3 pmol/ug); type: functional; procedure, shortened: as §1
[15] = Drug uptake in human DU145 cells assessed as reduction in [14C]-spermine uptake at 1 to 100 uM by competition based assay; type: ADME, cell-based; settings: du-145, 100 µM
DU-145 [16] = experiment: Downregulation of intracellular putrescine level in human DU145 Cells assessed per ug DNA at 100 uM after 3 days by HPLC method (reference value: 19 +/- 2 pmol/ug); type: functional; procedure, shortened: as §1
DU-145 [17] = experiment: Downregulation of intracellular putrescine level in human DU145 Cells assessed per ug DNA at 100 uM after 6 hrs by HPLC method (reference value: 40 +/- 2 pmol/ug); type: functional; procedure, shortened: as §1
[18] = target: APAO (peroxisomal N(1)-acetyl-spermine/spermidine oxidase) (Homo sapiens, UniProt Q6QHF9); experiment: as §2; settings: recombinant human APAO, probe N1-acetylspermidine; procedure, shortened: as §3
[19] = target: T1, Amine oxidase [copper-containing] 3 (Bos taurus, UniProt Q9TTK6); experiment: Substrate activity at bovine plasma SSAO at 5 mM relative to spermine; type: ADME; settings: cattle, 5000 µM
T1 sequence (Q9TTK6 whole entry): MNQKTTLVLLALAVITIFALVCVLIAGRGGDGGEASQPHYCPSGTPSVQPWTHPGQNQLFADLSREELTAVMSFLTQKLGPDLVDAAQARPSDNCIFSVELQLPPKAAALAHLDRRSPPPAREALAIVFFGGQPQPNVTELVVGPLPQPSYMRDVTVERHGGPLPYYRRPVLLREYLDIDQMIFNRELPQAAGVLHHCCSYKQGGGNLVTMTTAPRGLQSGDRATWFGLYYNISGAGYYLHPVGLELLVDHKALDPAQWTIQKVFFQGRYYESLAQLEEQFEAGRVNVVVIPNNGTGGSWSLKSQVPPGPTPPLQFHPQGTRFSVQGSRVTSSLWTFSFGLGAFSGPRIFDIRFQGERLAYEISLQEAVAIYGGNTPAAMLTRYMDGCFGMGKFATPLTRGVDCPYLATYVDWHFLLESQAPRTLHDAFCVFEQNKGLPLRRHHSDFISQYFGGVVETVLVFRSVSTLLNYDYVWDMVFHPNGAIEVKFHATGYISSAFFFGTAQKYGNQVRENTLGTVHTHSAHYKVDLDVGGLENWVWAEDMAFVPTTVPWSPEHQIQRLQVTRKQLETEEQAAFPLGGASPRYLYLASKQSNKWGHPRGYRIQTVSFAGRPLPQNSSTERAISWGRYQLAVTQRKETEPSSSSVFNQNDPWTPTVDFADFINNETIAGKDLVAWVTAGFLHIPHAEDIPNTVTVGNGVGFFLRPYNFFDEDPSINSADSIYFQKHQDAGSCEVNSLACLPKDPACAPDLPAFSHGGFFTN
Procedure, shortened: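 Purified bovine plasma SSAO given analogue as substrate at 5 mM, the same saturating concentration used for spermine. Activity compared with spermine. Means ± SD, n = 3.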

[20] = Drug metabolism in human DU145 cells at 100 uM assessed as methylspermidine metabolite level assessed per ug DNA after 6 hrs by HPLC method; type: ADME, cell-based; settings: du-145, 6 h; procedure, shortened: as §1
[21] = Drug metabolism in human DU145 cells at 100 uM assessed as methylspermidine metabolite level assessed per ug DNA in presence of SSAO inhibitor aminoguanidine after 3 days by HPLC method; type: ADME, cell-based; settings: du-145, 72 h; procedure, shortened: as §1
DU-145 [22] = experiment: Downregulation of intracellular N1-acetylspermidine level in human DU145 cells assessed per ug DNA at 100 uM after 3 days by HPLC method (reference value: 3 pmol/ug); type: functional; procedure, shortened: as §1
DU-145 [23] = experiment: Downregulation of intracellular N1-acetylspermidine level in human DU145 cells assessed per ug DNA at 100 uM after 3 days in presence of SSAO inhibitor aminoguanidine by HPLC method (reference value: 3 +/- 1 pmol/ug); type: functional; procedure, shortened: as §1

Sequence of Peroxisomal N(1)-acetyl-spermine/spermidine oxidase (Q6QHF9 whole entry): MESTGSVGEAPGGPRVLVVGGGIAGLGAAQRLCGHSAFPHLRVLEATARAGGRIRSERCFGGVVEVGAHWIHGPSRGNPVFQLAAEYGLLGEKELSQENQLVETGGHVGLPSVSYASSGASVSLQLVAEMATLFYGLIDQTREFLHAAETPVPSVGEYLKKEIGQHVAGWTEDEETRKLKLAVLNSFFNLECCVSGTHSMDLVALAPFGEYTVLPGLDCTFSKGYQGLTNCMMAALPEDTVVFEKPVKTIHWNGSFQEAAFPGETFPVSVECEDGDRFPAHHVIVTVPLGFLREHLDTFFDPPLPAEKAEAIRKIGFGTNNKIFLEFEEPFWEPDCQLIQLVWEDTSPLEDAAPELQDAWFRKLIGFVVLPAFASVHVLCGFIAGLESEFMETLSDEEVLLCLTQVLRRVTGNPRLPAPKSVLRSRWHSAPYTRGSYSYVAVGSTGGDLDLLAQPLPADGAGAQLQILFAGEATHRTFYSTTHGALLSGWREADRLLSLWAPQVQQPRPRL
Sequence of APAO (peroxisomal N(1)-acetyl-spermine/spermidine oxidase) (Q6QHF9 whole entry): as above

Drug metabolism [1] [pmol]	inhibition (INH) [3]	Drug uptake [5] [pmol]	Drug uptake [10] [pmol]	Drug uptake [13] [pmol]	Activity [15]	Drug metabolism [21] [pmol]	SMILES	Activity (DU-145 [2]) [pmol]	Activity (DU-145 [4]) [pmol]	Activity (DU-145 [6]) [pmol]	Activity (DU-145 [7])	Activity (DU-145 [8]) [pmol]	Activity (DU-145 [9])	Activity (DU-145 [11]) [pmol]	Activity (DU-145 [12]) [pmol]	Activity (DU-145 [14]) [pmol]	Activity (DU-145 [16]) [pmol]	Activity (DU-145 [17]) [pmol]	Activity (DU-145 [22]) [pmol]	further results
20	Not Active	147	222	59	Active		CC(CN)CNCCCCNCC(C)CN (stereo unspecified)	40	13	99	Non-Toxic	76	Non-Toxic	<3	33	4	<3	10		
116		29	191	26	Active	44	CC(CCN)NCCCCNC(C)CCN (stereo unspecified)	69	34	79	Non-Toxic	80	Non-Toxic	31	68	3	12	27	<3	inhibition at 50 µM [18]: 45%; Activity [19]: 30%; Drug metabolism [20]: 34 pmol
					Active		NCCCNCCCCNCCCN [SPERMINE]				Non-Toxic		Toxic							
4	Not Active	168	217	70	Active	10	CC(N)CCNCCCCNCCC(C)N (stereo unspecified)	27	13	105	Non-Toxic	84	Non-Toxic	3	19	5	<3	15	<3	Activity (DU-145 [23]): <3 pmol
